# MrgX1 allo act: positive allosteric modulators of MrgX1, primary screen, HEK293 cells, Fluo-4 calcium flux; AID 588675, 2011; B-score at 10 µM; FDSS; active compounds read high; actives 0.63% (n = 310,000);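 active = plate-corrected calcium response at least 3 library SD above typical, normal starting fluorescence, not activating the receptor alone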;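 note: compound read alongside a low EC10 to EC30 dose of BAM8-22 agonist; peak minus trough fluorescence over baseline measured at the second addition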
# MrgX1 agonist: agonists of human MrgX1 receptor, primary screen, HEK293 cells, Fluo-4 calcium flux. actives 0.44% (n = 310,000). B-score at 10 µM. Fluo-4 calcium fluorescence, agonist mode; active compounds read high;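 active = calcium response B-score plate-corrected fluorescence ratio at least 3 library SD, with starting fluorescence B-score inside 5 SD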
#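 Assay system: MrgX1-expressing HEK293 cells / Amount: fifteen thousand cells per well / Doses: test compound in the initial addition of three / Timing: cells plated overnight, dye loaded 0.5 h 37 °C, 0.5 h room temperature / Technique: kinetic calcium dye fluorescence, Fluo-4 NW / Control set: positive and negative controls per plate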
# RGS4 block: RGS4 inhibitors, primary screen, cell-based, HEK293 M3R inducible RGS4, calcium flux; Fluo-4 calcium flux; active compounds read high; triggered by carbachol at its EC20; B-score at 10 µM; actives 0.45% (n = 310,000);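 active = B-score, a plate-corrected calcium signal, over three deviations above library mean, with baseline fluorescence within five deviations of library mean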;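 note: RGS4 expression induced by doxycycline in cells with stable M3 receptor; B-score is computed from the integrated fluorescence ratio over baseline after carbachol; higher B-score means a larger calcium signal and so more RGS4 inhibition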
# Target sequence (P49798 whole entry, looked up): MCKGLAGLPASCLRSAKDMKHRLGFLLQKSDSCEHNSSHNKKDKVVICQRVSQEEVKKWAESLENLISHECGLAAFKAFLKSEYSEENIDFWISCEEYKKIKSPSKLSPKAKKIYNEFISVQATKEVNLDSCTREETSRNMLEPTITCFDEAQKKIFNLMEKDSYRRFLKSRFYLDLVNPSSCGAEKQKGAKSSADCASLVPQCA
# MrgX1 antagonist: antagonists of human MrgX1 receptor, primary screen, HEK293 cells, Fluo-4 calcium flux; AID 588676, 2011; BAM8-22 antagonism; active compounds read low; Mas-related G-protein coupled receptor member X1 (Homo sapiens), Q96LB2; actives 1.3% (n = 310,000); B-score at 10 µM;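 active = calcium-response B-score plate-corrected more than 3 library SD below zero, starting fluorescence within 5 deviations, no agonist response on first addition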;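 note: peak minus trough fluorescence over baseline after final BAM8-22 challenge near maximal dose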
# RGS4 pot: RGS4 potentiators or activators, primary screen, cell-based, HEK293 M3R inducible RGS4, calcium flux; carbachol calcium flux Fluo4; active compounds read low; B-score at 10 µM; actives 0.92% (n = 310,000); AID 463111, 2010;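 active = B-score of the integrated calcium signal more than 4 SD below the library mean, with starting fluorescence not abnormally high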;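 note: negative B-score means reduced calcium response which marks RGS4 activation or potentiation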
#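 Assay system: HEK293 FlpIn-TREx cells, stable M3R, doxycycline-inducible RGS4 / Probe or stimulus: carbachol, ECmax concentration / Times: overnight RGS4 induction, 30 min dye load 37 °C, 20 min compound RT / Signal: kinetic calcium fluorescence imaging with Fluo4-AM dye, 2 µM / Measure: Agonist-evoked peak-minus-minimum fluorescence over baseline, integrated ratio, B score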
# Active calls of the source: *; i = inactive; . = not tested or not shown. Sampled rows, rich in hits. Any-hit rate of the full collection: about 3.5%.
SMILES,MrgX1 allo act,MrgX1 agonist,RGS4 block,MrgX1 antagonist,RGS4 pot
Cc1cccc(C)c1NC(=O)NC1(C(=O)N2CCOCC2)CCCCC1,i,i,i,i,i
Cc1nn(-c2ccccc2)c(N2CCCC2)c1/C=N/NC(=O)c1ccccc1O,i,i,i,-7.18*,i
C[N+]1=C(/C=C/Nc2ccccc2Cl)C(C)(C)c2ccccc21,i,i,i,i,i
CC(/C=N/NC(=O)CCn1nnc2ccccc21)=C\c1ccccc1,i,i,i,-7.66*,i
O=C(N/N=C/c1c(O)n(-c2ccc(Cl)cn2)c(=O)c2ccccc12)c1ccncc1,i,i,i,i,-9.57*
CC1CC(N(C(=O)c2ccco2)c2ccccc2)c2ccccc2N1 (centres undefined),6.51*,i,i,i,i
CCCn1c(N2CCN(Cc3ccc(Cl)cc3)CC2)nc2ccccc21,i,29.7*,i,i,i
CC(C)C(=O)NC(=S)Nc1ccc(S(=O)(=O)N(C)Cc2ccccc2)cc1,i,i,i,i,-6.96*
COc1ccc(-c2cnnc(N/N=C/c3ccc(C)o3)n2)cc1,i,i,i,-5.19*,i
CCOC(=O)[C@@H]1[C@H]2COc3cc(OC)ccc3[C@H]2N2C(=O)N(c3ccc(C)cc3)C(=O)[C@@]12C,i,i,i,i,i
O=C1Nc2ccccc2C1(O)C/C(=N/O)c1ccccc1 (centres undefined),i,i,i,-7.52*,i
Cc1ccccc1NC(=O)C1C2CCCCC21 (centres undefined),i,i,i,i,i
COc1ccc2[nH]c(=O)c(CN(C(=O)c3cccnc3)c3ccccc3C)cc2c1,i,i,i,i,i
O=C(/C=C/c1ccco1)Nc1nc(-c2ccccc2)cs1,i,i,i,i,i
O=C(c1ccc(C(=O)N2CCCc3ccccc32)s1)N1CCCc2ccccc21,i,i,i,i,i
CC(/C=N/n1c(-c2ccco2)n[nH]c1=S)=C\c1ccco1,i,i,i,-5.85*,i
CN1CCN(/C=N/c2sc3c(c2C#N)CCCCC3)CC1,i,i,i,i,i
Cc1coc2cc3oc(=O)c(CCC(=O)NC4CC4)c(C)c3cc12,9.37*,i,i,i,i
CC(C)c1ccccc1OCCCCCN1CCOCC1,i,i,i,i,-7.38*
CS(=O)(=O)N(CC(=O)Nc1cccc([N+](=O)[O-])c1)c1cccc(F)c1,i,i,i,i,i
CN(C(=O)COC(=O)C1CCN(S(=O)(=O)c2c(Cl)cccc2Cl)CC1)C1CCS(=O)(=O)C1 (centres undefined),i,i,i,i,i
CCN(CC)C(=O)c1[nH]cnc1C(=O)N[C@@H](Cc1ccccc1)C(=O)OC(C)(C)C,i,i,i,i,i
Cc1ccc(NC(=O)/C(C#N)=C(\N)C(Cl)(Cl)Cl)nc1,i,27.7*,i,i,i
COc1ccc(-n2cc(-c3ccccc3)c3c(N4CC(C)OC(C)C4)ncnc32)cc1 (centres undefined),i,i,i,i,-7.04*
COc1cnn(-c2ccc(Br)cc2)c(=O)c1SCc1ccccc1,i,i,i,i,i
CCOC(=O)C1(Cc2ccccc2C)CCCN(C(=O)c2ccccn2)C1 (centres undefined),i,i,i,i,i
Cc1ccccc1C(=O)N1CC(=O)Nc2ccc(F)cc2C1c1ccccc1 (centres undefined),i,i,i,i,i
O=C1OCCN1C(=O)[C@H]1[C@H](c2ccc(F)cc2)C(c2ccc(F)cc2)=NN1c1ccc(Br)cc1,i,i,i,i,-9.23*
COc1ccc(/C(O)=C/C(=O)C(=O)NNC(=O)C(O)(c2ccccc2)c2ccccc2)cc1,i,i,i,-4.76*,i
C=CCOn1c(=O)c(-c2ccc(OC)c(OC)c2)[n+]([O-])c2ccccc21,i,i,i,i,i

# Assay outcomes from PubChem BioAssay.
